# Test results as given in PubChem BioAssay AID624466 (The Scripps Research Institute Molecular Screening Center, 2012).
# The whole screen tested about 360,000 compounds, of which about 5,400 (1.5%) were called active. The full list was thinned out, with actives kept by preference. Unmarked numbers belong to inactive results.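 How the source made its calls: active means inhibition above a per-plate cutoff, the mean inhibition of test compounds on that plate plus 3 SD (cut at about 49% in these data); inactive means the rest.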
# Target: Trace amine-associated receptor 1 (Homo sapiens) (UniProt Q96RJ0)
# Sequence (Q96RJ0 whole entry, looked up): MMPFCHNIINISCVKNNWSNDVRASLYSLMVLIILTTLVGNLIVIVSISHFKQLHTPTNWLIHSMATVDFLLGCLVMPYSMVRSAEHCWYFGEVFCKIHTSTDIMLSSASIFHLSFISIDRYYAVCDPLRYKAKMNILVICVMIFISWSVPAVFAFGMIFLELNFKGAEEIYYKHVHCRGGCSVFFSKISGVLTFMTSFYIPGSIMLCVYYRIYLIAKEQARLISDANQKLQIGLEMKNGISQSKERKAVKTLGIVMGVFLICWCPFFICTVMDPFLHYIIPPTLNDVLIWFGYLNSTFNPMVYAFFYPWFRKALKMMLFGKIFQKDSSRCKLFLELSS
# Assay: human TAAR1 antagonists, primary screen, Fluo-8 calcium fluorescence, CHO RD-HGA16 cells (AID 624466);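 further: 0% = DMSO plus EC80 beta-PEA response and 100% = DMSO alone without agonist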
# Details: CHO RD-HGA16 TAAR1, Fluo-8 calcium fluorescence, antagonist; at 3 µM; stronger effect = higher value
# Procedure, shortened: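 Assay system: RD-HGA16 CHO cells with stable hTAAR1 and Gα16 / Reagent: EC80 β-phenethylamine stimulus / Doses: 3 µM, single point / Timing: dye loading 75 min at 37 °C, then 30 min room temperature / Measured by: Fluo-8 intracellular calcium dye fluorescence, real-time kinetic reads / Controls: vehicle wells and EC80 agonist wells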
row,SMILES,inhibition
1,O=C(Nc1cc(Br)ccc1F)c1nc[nH]c1C(=O)NCc1ccccc1,-18.3%
2,COc1cc(C2CC(=O)Oc3cc(OC)c(OC)c(OC)c32)cc(OC)c1OC (stereo not given),3.9%
3,CC(C)Oc1cc(F)ccc1-c1cc(C(=O)Nc2cccc(Cl)c2)[nH]n1,42.5%
4,O=C1Nc2c(Br)cc(Br)cc2C1(O)N1CCOCC1 (stereo not given),1.94%
5,CCOc1ccccc1NC(=S)NC(=O)CCc1ccccc1,-0.27%
6,COc1ccccc1NC(=O)/C=C/C(N)=O,-1.16%
7,Cc1ccc(-c2nnc(SCC(=O)N/N=C/c3cccs3)n2-c2ccc(C)cc2)cc1,7.24%
8,CC(C)N(Cc1ccccc1)C(=O)COC(=O)c1cnccn1,-3.08%
9,O=C(N/N=C/c1ccccn1)c1cccc(NC(=O)c2ccc(Cl)cc2)c1,56.6% (active)
10,Cc1cc(OCCCN2CCN(Cc3ccccc3)CC2)ccc1[N+](=O)[O-],-20.9%
11,COc1ccc(NC(=O)N(C)C[C@@H]2OCCCC[C@@H](C)Oc3ccc(NC(=O)NC4CCCCC4)cc3C(=O)N([C@H](C)CO)C[C@@H]2C)cc1,2.84%
12,CC[C@@H]1CC2=C(C(=O)OC(C)(C)O2)[C@@H](CC)O1,7.78%
13,CC(C)(C)OC(=O)CNC(=O)c1[nH]cnc1C(=O)N[C@@H](Cc1ccccc1)C(=O)OCc1ccccc1,51.3% (active)
14,CN(C)c1ccc(C=NCCc2ccc(S(N)(=O)=O)cc2)cc1,-1.3%
15,COCCn1c(=NC(=O)c2ccccc2[N+](=O)[O-])sc2cc(S(C)(=O)=O)ccc21,-0.74%
16,O=C(NCc1ccccn1)[C@@H]1CCCN1C(=O)[C@@H]1CCCN1C(=O)c1ccccc1,-3.32%
17,COc1ccc(C(C(=O)Nc2c(C)cccc2C)N2CCN(c3ccc(C)cc3)CC2)cc1 (stereo not given),-16.4%
18,CCCCCCCCN1C(=O)[C@@H](CC(=O)N2CCN(C(=O)OCC)CC2)C[C@@]2(C(=O)OC)C1=C[C@H](C1CCCC1)O[C@@H]2C,-10.4%
19,Cc1nnc(SCC(=O)NC(=O)NC2CCCC2)n1N,-8.31%
20,C=CCn1c(=O)c2ccccc2n2c(SCC(=O)N3CCCc4ccccc43)nnc12,5.64%
21,Cc1cc(/C=N/NC(=O)CC2(C)OCCO2)c(C)n1-c1ccc(Cl)c(Cl)c1,-4.93%
22,CSCCC(NC(=O)COc1ccccc1)C(=O)OCCOc1ccc(Br)cc1 (stereo not given),55.7% (active)

row,SMILES,inhibition
1,Cc1ccccc1N/C(SCc1ccc(Cl)cc1)=C(/C#N)C(N)=O,-9.21%
2,CC(=O)N1Cc2cc(C(=O)NCc3cccc(F)c3)nc(-c3cccc(C4=CCCCC4)c3)c2[C@H]1CCO,18.2%
3,CC(C)N1C(=O)c2ccccc2NC(=O)C1C(=O)NCc1cccs1 (stereo not given),-8.37%
4,COc1ccc(OC)c(C(=O)NC2CCCc3c2cnn3-c2cc(C)cc(C)c2)c1 (stereo not given),-17.8%
5,O=C(N[C@@H](Cc1ccccc1)C(=O)OCc1ccccc1)c1nc[nH]c1C(=O)N[C@@H](Cc1ccccc1)C(=O)OCc1ccccc1,15.8%
6,COc1cc(OC)cc(-c2c(C#Cc3ccsc3)c3cc(-c4ccc(OC)cc4F)ccc3n2C)c1,10.3%
7,COCCNC(=O)C1C(=O)Nc2ccccc2C(=O)N1c1ccc2c(c1)OCCO2 (stereo not given),-30.9%
8,COc1ccc(NC(=O)COC(=O)Cn2c(C)nc3ccccc32)cc1OC,13.9%
9,COc1cc(SC#N)ccc1N=Cc1c(C)[nH]n(-c2ccc(C)cc2)c1=O,87.5% (active)
10,CCCCCc1c(Cc2ccccc2)ncn1CCc1ccccc1OC,66.2% (active)
11,Cc1cc(Cl)ccc1OCCCC(=O)NCc1ccccn1,2.84%
12,CCCCCCCCN1C(=O)[C@@H](CC(=O)NCc2ccccc2)C[C@@]2(C(=O)OC)C1=C[C@H](C(C)(C)C)O[C@@H]2C,-4.61%
13,COc1ccc(N(CC(=O)N/N=C/c2cccs2)S(=O)(=O)c2ccc(OC)c(OC)c2)cc1,69.2% (active)
14,CC(=O)C[C@@H](O)CC(=O)[C@H]1OC(=O)CCCCCCc2ccccc21,6.02%
15,COc1ccc(CNC(=O)C2(CC3CC(c4ccccc4)=NO3)CCN(C(=O)c3cccc(O)c3)CC2)cc1 (stereo not given),33.5%
16,CC(=O)n1cc([C@@H]2C=C(C(=O)N3CCN(Cc4ccc5c(c4)OCO5)CC3)O[C@H](OCc3ccc(CO)cc3)C2)c2ccccc21,49.4% (active)
17,CC(C)[C@H]1COCCS(=O)(=O)N1Cc1ccccc1-c1cccc2c1sc1ccccc12,-54.8%
18,Cc1cc(OCCOc2cccc3cccnc23)c(C)cc1Cl,-4.44%
19,CC(=O)Nc1ccc(N2CCOCC2)c(C(=O)Nc2cccc(C)c2)c1,-5.97%
20,Cc1cccc(C)c1NC(=O)C(c1ccc(C(F)(F)F)cc1)n1c(=O)c(-c2ccco2)nc2ccccc21 (stereo not given),-9.78%
21,CC(C)c1ccc(NC(=O)Cn2ncc3ccccc32)cc1,-7.65%
22,CSCCC(C(=O)NC(C)(C)C)n1c(-c2ccccc2)nc2ccccc21 (stereo not given),-24.9%

row,SMILES,inhibition
1,NNC(=O)CNC(c1ccccc1)c1cc(Cl)ccc1NC(=O)c1ccccc1 (stereo not given),80% (active)
2,COC(=O)[C@@]1(Sc2ccc(C)cc2)CC(=O)N(c2cccc(SC)c2)[C@@H]1c1ccccc1,67.8% (active)
3,O=C(NCc1ccccc1)[C@H]1CCCN1C(=O)[C@@H]1CCCN1C(=O)c1ccc(Cl)cc1Cl,-4.49%
4,CCCCCCCCN1C(=O)[C@H](CC(=O)NCc2cccc3ccccc23)C[C@@]2(C(=O)OC)CCCCC=C12,2.1%
5,COc1ccc(-c2cc(C(F)(F)F)nc(SCCC(=O)NCc3ccco3)n2)cc1,-2.48%
6,Cn1nnc(NC(=S)NC(=O)c2ccccc2)n1,-35%
7,CCc1ccc(C2=CC(=O)CC(C)(C)C2=O)cc1,-8.28%
8,CCN1CCN(c2nc(Nc3cc(OC)ccc3OC)nc(Nc3cc(OC)ccc3OC)n2)CC1,-14.1%
9,COc1cc(OC)c2c(c1)OC(=O)CC2c1cc(OC)c(OC)c(OC)c1 (stereo not given),-6.82%
10,COc1cc(NC(=O)C2=CC(c3ccc(C)cc3)=NS(=O)(=O)N2C)cc(OC)c1OC,-7.77%
11,O=C(Nc1ccon1)c1nc[nH]c1C(=O)NCc1ccccc1,-5.83%
12,CCOc1ccc(Cn2nnc(C(=O)Nc3ccc(OC)cc3OC)c2N)cc1,-4.89%
13,Cc1cc(C)c(SCCc2ccncc2)c(C)c1,11.4%
14,COc1ccc(NC(=O)c2oc3ccc(S(=O)(=O)N4CCOCC4)cc3c2C)cc1,57.4% (active)
15,Cc1ccc(C(=O)N2CC(=O)Nc3ccccc32)o1,-3.59%
16,O=C(Nc1ccncc1)Nc1ccc(F)cc1,57.8% (active)
17,COc1ccc(Cl)cc1N(CC(=O)N/N=C/c1ccc(OCC(N)=O)cc1)S(C)(=O)=O,6.35%
18,O=C(O)c1ccc(-n2cccc2)cc1O,6.36%
19,C=CCC[C@H](Cc1ccc(F)cc1)C(=O)OC[C@H](C)NC(=O)[C@H](CC=C)CC(=O)N(CCO)Cc1ccccc1,55.4% (active)
20,CCNS(=O)(=O)c1ccc(CCC(=O)N2CCN(c3ccc(OC)cc3)CC2)cc1,8.27%
21,NC(=O)C1=C[C@H](c2csc3ccccc23)C[C@H](OCc2ccc(CO)cc2)O1,49.7% (active)
22,Cc1ccc2nc(COc3ccc(N(C)S(=O)(=O)c4ccccc4)cc3)cc(=O)n2c1,36%

row,SMILES,inhibition
1,Cc1ccc(NC(=O)CN(C)C(=O)Cn2nnc(-c3ccccc3)n2)cc1,-1.85%
2,COc1ccc(C(=O)NNC(=S)NC(=O)c2ccccc2)cc1,66.3% (active)
3,O=C(NCCN1CCOCC1)c1ccc2c(c1)N(Cc1cccc(Cl)c1)C(=O)c1ccccc1S2(=O)=O,-0.54%
4,O=C(O)CC/C(=C\c1cc2c(cc1Br)OCO2)c1nc2ccccc2s1,-13.4%
5,CN(CC(=O)O)S(=O)(=O)c1ccc2oc3ccccc3c2c1,-5.94%
6,COc1ccc(C(=O)NC2CCCc3c2cnn3-c2cccc(C)c2C)c(OC)n1 (stereo not given),62.1% (active)
7,CC(Oc1ccc2ccccc2c1)C(=O)NNC(=S)NC(=O)c1ccco1 (stereo not given),61.9% (active)
8,Cc1ccc(NC(=O)COc2coc(CN3CCc4ccccc4C3)cc2=O)cc1Cl,-6.95%
9,CCCCC(O)C1=C[N+](=O)CC=C1 (stereo not given),0.52%
10,COc1ccc(C(=O)OCC(=O)c2ccc(C)c(S(=O)(=O)N3CCOCC3)c2)cc1OC,47.7%
11,O=C(CCCCCn1c(=S)[nH]c2cc3c(cc2c1=O)OCO3)N1CCN(c2ccc(F)cc2)CC1,11.1%
12,C[C@@H]1CC2=C(C(=O)OC(C)(C)O2)[C@@H](C2CC2)O1,-2.56%
13,Nc1nc(CC(=O)CSc2ccc(Cl)cc2)nc(Nc2ccc(F)cc2)n1,-2.27%
14,O=C(Nc1ccccc1N1CCOCC1)c1ccc(OCc2cscn2)cc1,29.3%
15,COc1cccc(N2CCN(C(=O)C3CCCN(S(=O)(=O)c4cnc[nH]4)C3)CC2)c1 (stereo not given),-6.44%
16,CCOc1ccc(NC(=O)Nc2ccc(N(C)C(C)=O)cc2)cc1,51.5% (active)
17,COCCNC(=O)CCCN1C(=O)c2ccccc2Sc2ncccc21,-9.71%
18,O=C(N/C(=C\c1ccc([N+](=O)[O-])cc1)C(=O)N1CCCCC1)c1ccco1,9.56%
19,Cc1nc(NC(=O)C(C)(C)C)sc1[N+](=O)[O-],-6.34%
